Experimental data taken from ChEMBL document CHEMBL4041494, “Simple synthesis of endophenazine G and other phenazines and their evaluation as anti-methicillin-resistant Staphylococcus aureus agents” (Eur J Med Chem, 2017).
pIC50: −log10 of the molar value. ≈ marks a conversion by molar mass, not a printed value. Calls of active or inactive are those of the source. The calls are words filed in the database; no cut-off is given here.

Tests used:
Staphylococcus aureus [1] = experiment: Antibacterial activity against methicillin-resistant Staphylococcus aureus LAC JE2 after 24 hrs by broth microdilution assay; assay type: functional; settings: LAC JE2, 24 h
In short: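 Broth microdilution per ASM Clinical Microbiology Procedures Handbook (3rd ed.). Compound stock at pH 7, serial 2-fold dilutions in cation-adjusted Mueller Hinton II broth with 5% DMSO. Inoculum from direct colony suspension at 0.5 McFarland, 10 ul per well. Static incubation at 37°C for 24 h. MIC is the lowest concentration with no visible growth. Vancomycin positive control, medium-only negative control.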

Staphylococcus aureus [2] = experiment: Antibacterial activity against methicillin-resistant Staphylococcus aureus after 24 hrs by broth microdilution assay
Staphylococcus aureus [3] = experiment: Induction of membrane disruption in methicillin-resistant Staphylococcus aureus LAC JE2 at 1 to 10 times MIC measured at 15 mins interval for 4 hrs by propidium iodide staining based fluorescence assay; assay type: functional
In short: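 S. aureus JE2 resuspended in PBS to OD600 1.0 and treated with 1X, 2X or 10X MIC. Propidium iodide fluorescence (RFU) read in a plate reader every 15 min for 4 h.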

Staphylococcus aureus [4] = experiment: Induction of membrane disruption in methicillin-resistant Staphylococcus aureus LAC JE2 at 1 to 10 times MIC by propidium iodide staining based confocal microscopic method; assay type: functional
Equus caballus = species on record: Equus caballus; experiment: Induction of equine heart cytochrome-c reduction at 25 to 100 uM measured for 900 sec at 30 sec time interval in presence of NADPH by photospectrometric method; assay type: functional
In short: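 Compound stock 10 mM in 95% DMSO/5% 0.1 M NaOH, diluted in DPBS to 200 μM and serially diluted, keeping 5% DMSO/NaOH. NADPH 100 μM, then cytochrome c 20 μM added. Absorbance at 550 nm read, with 700 nm as baseline correction. Controls: cyt-c alone, cyt-c plus NADPH, and buffer alone.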

[5] = Induction of ROS generation at 0.11 to 0.55 mM measured for 500 sec at 30 sec time interval in presence of NADPH by ABDA staining based photospectrometric method
In short: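 Compound 10 mM in 95% DMSO/5% 0.1 M NaOH, serially diluted keeping 5% DMSO/NaOH in DPBS. NADPH 100 μM and ABDA 5 μM final added. Superoxide followed as ABDA decay at 479 nm. Triplicate per concentration. Controls: ABDA alone in buffer, and buffer alone.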

[6] = Induction of ROS generation by HPF staining based flow cytometry
Staphylococcus aureus [7] = experiment: Bacteriostatic activity against methicillin-resistant Staphylococcus aureus LAC JE2 at 10 times MIC by serial dilution method; assay type: functional
In short: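 Overnight culture diluted 1:1000 into fresh CAMHB and grown 2 h at 37°C with agitation. 1-ml aliquots then treated with 10X MIC of compound. Samples taken every 2 h, and viability counted by serial dilution and plating on tryptic soy agar.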

HaCaT = experiment: Cytotoxicity against human HaCaT cells assessed as reduction in cell viability by CellTiter blue assay; assay type: cell-based
In short: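 HaCaT keratinocytes. Compound dissolved in 2:3 NaOH (0.01 M)/DMSO, diluted in DMEM with 10% FBS and 1% penicillin-streptomycin to 4 mM top concentration (3% DMSO), then serially diluted in DMEM. Viability read by CellTiter-Blue, following resazurin absorbance change on a spectrophotometer. Absorbance plotted against concentration and IC50 calculated.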

Structure (SMILES)	MIC (Staphylococcus aureus [1]) [µg/mL]	other results
COC(=O)c1cccc2nc3c(Br)cccc3nc12	> 128	
O=C(O)c1cccc2nc3cccc(F)c3nc12	64 (≈ 264 µM)	
COC(=O)c1cccc2nc3cccc(C)c3nc12	64 (≈ 254 µM)	
N#Cc1cccc2nc3cccc(Br)c3nc12	> 128	
O=C(O)c1cccc2nc3cc(Br)ccc3nc12	64 (≈ 211 µM)	
O=C(O)c1cccc2nc3c(Br)cccc3nc12	128 (≈ 422 µM)	
NC(=O)c1cccc2nc3ccccc3nc12		MIC (Staphylococcus aureus [2]): 64 µg/mL (≈ 287 µM)
CS(=O)(=O)NC(=O)c1cccc2nc3cccc(Cl)c3nc12	2 (≈ 5.96 µM)	Activity (Staphylococcus aureus [3]): inactive; Activity (Staphylococcus aureus [4]): inactive; Activity (Equus caballus): Active; Activity [5]: inactive; Activity [6]: inactive; Activity (Staphylococcus aureus [7]): Active; pIC50 (HaCaT): 3.71
O=C(O)c1cccc2nc3cccc(Br)c3nc12	32 (≈ 106 µM)	pIC50 (HaCaT): 3.46
COC(=O)c1cccc2nc3c(/C=C/C(C)(C)O)cccc3nc12	128 (≈ 397 µM)	
CS(=O)(=O)NC(=O)c1cccc2nc3cccc(Br)c3nc12	4 (≈ 10.5 µM)	pIC50 (HaCaT): 3.93
CC(C)(O)/C=C/c1cccc2nc3c(C(=O)O)cccc3nc12	128 (≈ 415 µM)	
O=C(O)c1cccc2nc3ccccc3nc12 [PHENAZINE-1-CARBOXYLIC ACID]		MIC (Staphylococcus aureus [2]): 64 µg/mL (≈ 285 µM)
NC(=O)c1cccc2nc3cccc(F)c3nc12	> 128	
CN(C)C(=O)c1cccc2nc3cccc(/C=C/C(C)(C)O)c3nc12	> 128	
CC(C)(O)/C=C/c1cccc2nc3cccc(C(=O)O)c3nc12	32 (≈ 104 µM)	Activity (Staphylococcus aureus [3]): inactive; Activity (Staphylococcus aureus [4]): inactive; Activity (Equus caballus): Active; Activity [5]: inactive; Activity [6]: inactive; Activity (Staphylococcus aureus [7]): Active; pIC50 (HaCaT): 3.51
CC(C)(O)CCc1cccc2nc3cccc(C(=O)O)c3nc12	64 (≈ 206 µM)	
CN(C)C(=O)c1cccc2nc3c(/C=C/C(C)(C)O)cccc3nc12	> 128	Activity (Equus caballus): Active
COC(=O)c1cccc2nc3cccc(Br)c3nc12	128 (≈ 404 µM)	
CC(C)(O)/C=C/c1cccc2nc3cccc(C#N)c3nc12	128 (≈ 442 µM)	
Cc1cccc2nc3cccc(C(=O)O)c3nc12	32 (≈ 134 µM)	
CN(C)C(=O)c1cccc2nc3cccc(Br)c3nc12	> 128	
COC(=O)c1cccc2nc3cccc(/C=C/C(C)(C)O)c3nc12	128 (≈ 397 µM)	
O=C(O)c1cccc2nc3cccc(Cl)c3nc12	16 (≈ 61.9 µM)	
COC(=O)c1cccc2nc3ccccc3nc12		MIC (Staphylococcus aureus [2]): 128 µg/mL (≈ 537 µM)
